Results taken from ChEMBL document CHEMBL3259670, “Discovery of 1-aryloxyethyl piperazine derivatives as Kv1.5 potassium channel inhibitors (part I)” (Eur J Med Chem, 2014).
Calls of active or inactive are those of the source. No cut-off for these calls is given here.

System: Rattus norvegicus
Assay: Inhibition of Cacl2-Ach-induced atrial fibrillation Sprague-Dawley rat model assessed as reduction in duration of atrial fibrillation at 2.5 mg/kg, ip during day 1 to day 3
Format: functional, organism-based
Parameters: dose 2.5 mg/kg
Conditions: Cardiac atrium

Compound	Activity
CC(C)NCC(O)c1ccc(NS(C)(=O)=O)cc1 (configuration not stated)	inactive
O=C(c1cccs1)N1CCN(CCOc2ccc(Cl)cc2)CC1	inactive

System: MDCK
Assay: (§1) Apparent permeability from basolateral to apical side in MDCK cells
Format: ADME, cell-based, Canis lupus familiaris
Conditions: dog
Method in brief: (§2)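 Bidirectional transport (apical→basolateral and basolateral→apical) was measured in parental MDCK cells and in MDR1-MDCK cells, which stably express multidrug resistance gene 1, to assess P-glycoprotein substrate status. Apparent permeability coefficients (Papp) were determined for each direction. Efflux ratios are ratios of the directional Papp values, computed per cell line. Mean ± SD, n = 3.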

Compound	Papp [×10⁻⁶ cm/s]
N#Cc1ccc(OCCN2CCN(CC(=O)Nc3nccs3)CC2)cc1	16.7
O=C(CN1CCN(CCOc2ccc(OC(F)(F)F)cc2)CC1)Nc1nccs1	16.9
Cc1ccccc1OCCN1CCN(CC(=O)Nc2nccs2)CC1	34.2

System: not listed separately
Assay: as §1
Format: ADME, cell-based, Canis lupus familiaris
Conditions: dog
Method in brief: as §2

Compound	Papp B→A [×10⁻⁶ cm/s]
O=C(c1cccs1)N1CCN(CCOc2ccc(Cl)cc2Cl)CC1	19.1
O=C(c1cccs1)N1CCN(CCOc2ccc(Cl)cc2)CC1	21.9
Cc1ccc(OCCN2CCN(C(=O)c3cccs3)CC2)cc1	31.1

System: MDCK
Assay: (§3) Apparent permeability from apical to basolateral side in MDCK cells
Format: ADME, cell-based, Canis lupus familiaris
Conditions: dog
Method in brief: as §2

Compound	Papp [×10⁻⁶ cm/s]
N#Cc1ccc(OCCN2CCN(CC(=O)Nc3nccs3)CC2)cc1	14.8
O=C(CN1CCN(CCOc2ccc(OC(F)(F)F)cc2)CC1)Nc1nccs1	12.2
Cc1ccccc1OCCN1CCN(CC(=O)Nc2nccs2)CC1	32.2

System: not listed separately
Assay: as §3
Format: ADME, cell-based, Canis lupus familiaris
Conditions: dog
Method in brief: as §2

Compound	Papp A→B [×10⁻⁶ cm/s]
O=C(c1cccs1)N1CCN(CCOc2ccc(Cl)cc2Cl)CC1	17
O=C(c1cccs1)N1CCN(CCOc2ccc(Cl)cc2)CC1	21.3
Cc1ccc(OCCN2CCN(C(=O)c3cccs3)CC2)cc1	20

System: MDCK
Assay: Efflux ratio of permeability from apical to basolateral over basolateral to apical in MDCK cells
Format: ADME, cell-based, Canis lupus familiaris
Conditions: dog
Method in brief: as §2

Compound	Ratio
O=C(c1cccs1)N1CCN(CCOc2ccc(Cl)cc2Cl)CC1	0.89
O=C(c1cccs1)N1CCN(CCOc2ccc(Cl)cc2)CC1	0.97
N#Cc1ccc(OCCN2CCN(CC(=O)Nc3nccs3)CC2)cc1	1.14
O=C(CN1CCN(CCOc2ccc(OC(F)(F)F)cc2)CC1)Nc1nccs1	1.5
Cc1ccc(OCCN2CCN(C(=O)c3cccs3)CC2)cc1	0.64
Cc1ccccc1OCCN1CCN(CC(=O)Nc2nccs2)CC1	1.09

Biological target: Potassium voltage-gated channel subfamily A member 5 (Homo sapiens, UniProt P22460)
Sequence (P22460 whole entry): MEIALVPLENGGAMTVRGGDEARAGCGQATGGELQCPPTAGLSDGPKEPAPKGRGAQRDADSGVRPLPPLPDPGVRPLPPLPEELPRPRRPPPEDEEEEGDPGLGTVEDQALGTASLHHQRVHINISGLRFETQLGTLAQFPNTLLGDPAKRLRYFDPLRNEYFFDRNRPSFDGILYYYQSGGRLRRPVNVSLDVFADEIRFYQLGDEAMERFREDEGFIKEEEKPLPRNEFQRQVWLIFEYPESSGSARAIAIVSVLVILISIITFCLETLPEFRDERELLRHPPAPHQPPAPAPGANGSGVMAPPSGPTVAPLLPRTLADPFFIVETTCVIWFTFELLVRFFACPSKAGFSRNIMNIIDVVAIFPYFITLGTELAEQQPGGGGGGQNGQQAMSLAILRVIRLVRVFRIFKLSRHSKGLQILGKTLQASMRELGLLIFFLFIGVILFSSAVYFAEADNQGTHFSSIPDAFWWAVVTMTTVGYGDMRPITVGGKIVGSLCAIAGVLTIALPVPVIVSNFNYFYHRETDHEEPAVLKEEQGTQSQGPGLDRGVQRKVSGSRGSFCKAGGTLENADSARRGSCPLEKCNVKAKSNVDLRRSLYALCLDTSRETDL
Assay: Inhibition of human Kv1.5 channel expressed in HEK293 cells by whole cell patch clamp assay
Format: cell-based
Conditions: not given
Method in brief: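 Whole-cell patch clamp was done on transfected HEK293 cells, harvested by trypsin and used the same day, with 4–6 MΩ pipettes at 25 °C. IKur was elicited by 500-ms steps to +60 mV from a −80 mV holding potential at 0.1 Hz. Compound was applied at least 5 min after current stabilization. IC50 came from cell-by-cell Hill fits, with at least 3 cells per concentration; mean ± SD.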

Compound	IC50 [µM]
O=C(CN1CCN(CCOc2ccccc2Cl)CC1)Nc1nccs1	3.39
O=C(c1ccccc1)N1CCN(CCOc2ccc(Cl)cc2)CC1	3.97
O=C(CN1CCN(CCOc2ccc(Cl)cc2)CC1)Nc1ccccc1Cl	3.59
O=C(c1cccs1)N1CCN(c2ccc(OC(F)(F)F)cc2)CC1	48.4
N#Cc1ccc(OCCN2CCN(CC(=O)Nc3ccccc3)CC2)cc1	9.1
Cc1ccc(C(=O)N2CCN(CCOc3ccccc3)CC2)cc1	7.14
Cc1cccc(C)c1OCCN1CCN(CC(=O)Nc2nccs2)CC1	85.9
O=C(c1cccs1)N1CCN(CCOc2ccc(Cl)cc2Cl)CC1	1.48
O=C(c1cccs1)N1CCN(CCOc2ccccc2)CC1	37.5
O=C(c1cccs1)N1CCN(CCOc2ccc(Cl)cc2)CC1	0.72
O=C(c1ccccc1Cl)N1CCN(CCOc2ccccc2)CC1	56.7
Cc1ccccc1OCCN1CCN(CC(=O)Nc2ccccc2)CC1	11.8
O=C(c1cccs1)N1CCN(CCOc2ccc(OC(F)(F)F)cc2)CC1	6.44
Cc1ccc(NC(=O)CN2CCN(CCOc3ccc(C#N)cc3)CC2)cc1	4.49
Cc1ccc(C(=O)N2CCN(CCOc3ccc(Cl)cc3)CC2)cc1	4.51
O=C(c1cccs1)N1CCN(CCOc2ccc(Br)cc2)CC1	12.2
COc1ccc(NC(=O)CN2CCN(CCOc3ccc(C#N)cc3)CC2)cc1	14.5
COc1ccc(NC(=O)CN2CCN(CCOc3ccc(Cl)cc3)CC2)cc1	2.62
Cc1ccc(OCCN2CCN(CC(=O)Nc3nccs3)CC2)c(C)c1	17.2
O=C(CN1CCN(CCOc2ccc3ccccc3c2)CC1)Nc1nccs1	68
N#Cc1ccc(OCCN2CCN(CC(=O)Nc3nccs3)CC2)cc1	0.97
O=C(CN1CCN(CCOc2ccc(OC(F)(F)F)cc2)CC1)Nc1nccs1	2.29
Cc1ccc(OCCN2CCN(C(=O)c3cccs3)CC2)cc1	1.52
Cc1ccccc1OCCN1CCN(CC(=O)Nc2nccs2)CC1	1.24

System: Rattus norvegicus
Assay: Inhibition of Cacl2-Ach-induced atrial fibrillation Sprague-Dawley rat model assessed as reduction in duration of atrial fibrillation at 1.25 mg/kg, ip during day 1 to day 3
Format: functional, organism-based
Parameters: dose 1.25 mg/kg
Conditions: Cardiac atrium

Compound	Activity
O=C(c1cccs1)N1CCN(CCOc2ccc(Cl)cc2)CC1	inactive

System: MDCK
Assay: (§4) Apparent permeability from apical to basolateral side in MDCK cells expressing MDR1
Format: ADME, cell-based, Canis lupus familiaris
Conditions: dog, mdck
Method in brief: as §2

Compound	Papp [×10⁻⁶ cm/s]
N#Cc1ccc(OCCN2CCN(CC(=O)Nc3nccs3)CC2)cc1	18.9
O=C(CN1CCN(CCOc2ccc(OC(F)(F)F)cc2)CC1)Nc1nccs1	16.3

System: MDR1
Assay: as §4
Format: ADME, cell-based, Canis lupus familiaris
Conditions: dog, MDCK-MDR1
Method in brief: as §2

Compound	Papp A→B [×10⁻⁶ cm/s]
O=C(c1cccs1)N1CCN(CCOc2ccc(Cl)cc2Cl)CC1	39.1
O=C(c1cccs1)N1CCN(CCOc2ccc(Cl)cc2)CC1	16.1
Cc1ccc(OCCN2CCN(C(=O)c3cccs3)CC2)cc1	25.6
Cc1ccccc1OCCN1CCN(CC(=O)Nc2nccs2)CC1	28.9

System: Rattus norvegicus
Assay: Inhibition of Cacl2-Ach-induced atrial fibrillation Sprague-Dawley rat model assessed as reduction in duration of atrial fibrillation at 2.5 mg/kg, ip during day 4 to day 7
Format: functional, organism-based
Parameters: dose 2.5 mg/kg
Conditions: Cardiac atrium

Compound	Activity
CC(C)NCC(O)c1ccc(NS(C)(=O)=O)cc1 (configuration not stated)	Active
O=C(c1cccs1)N1CCN(CCOc2ccc(Cl)cc2)CC1	Active

System: Rattus norvegicus
Assay: Inhibition of Cacl2-Ach-induced atrial fibrillation Sprague-Dawley rat model assessed as reduction in duration of atrial fibrillation at 1.25 mg/kg, ip during day 4 to day 7
Format: functional, organism-based
Parameters: dose 1.25 mg/kg
Conditions: Cardiac atrium

Compound	Activity
O=C(c1cccs1)N1CCN(CCOc2ccc(Cl)cc2)CC1	Active

System: MDCK
Assay: Efflux ratio of permeability from apical to basolateral over basolateral to apical in MDCK cells expressing MDR1
Format: ADME, cell-based, Canis lupus familiaris
Conditions: dog
Method in brief: as §2

Compound	Ratio
O=C(c1cccs1)N1CCN(CCOc2ccc(Cl)cc2Cl)CC1	1.24
O=C(c1cccs1)N1CCN(CCOc2ccc(Cl)cc2)CC1	0.84
N#Cc1ccc(OCCN2CCN(CC(=O)Nc3nccs3)CC2)cc1	1.14
O=C(CN1CCN(CCOc2ccc(OC(F)(F)F)cc2)CC1)Nc1nccs1	1.42
Cc1ccc(OCCN2CCN(C(=O)c3cccs3)CC2)cc1	0.78
Cc1ccccc1OCCN1CCN(CC(=O)Nc2nccs2)CC1	0.92

System: Rattus norvegicus
Assay: Inhibition of Cacl2-Ach-induced atrial fibrillation Sprague-Dawley rat model assessed as increase in atrial effective refractory period at 2.5 mg/kg, ip
Conditions: Cardiac atrium

Compound	Activity
CC(C)NCC(O)c1ccc(NS(C)(=O)=O)cc1 (configuration not stated)	Active
O=C(c1cccs1)N1CCN(CCOc2ccc(Cl)cc2)CC1	Active

System: not listed separately
Assay: Dissociation constant, pKa of the compound
Format: physicochemical
Conditions: not given
Method in brief: (§5)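 pKa and log D at pH 7.4 were determined by Avdeef–Bucher potentiometric titration on a Gemini Profiler instrument.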

Compound	pKa
O=C(c1cccs1)N1CCN(CCOc2ccc(Cl)cc2Cl)CC1	5.23
O=C(c1cccs1)N1CCN(CCOc2ccc(Cl)cc2)CC1	6.35
N#Cc1ccc(OCCN2CCN(CC(=O)Nc3nccs3)CC2)cc1	6.37
O=C(CN1CCN(CCOc2ccc(OC(F)(F)F)cc2)CC1)Nc1nccs1	6.74
Cc1ccc(OCCN2CCN(C(=O)c3cccs3)CC2)cc1	6.4
Cc1ccccc1OCCN1CCN(CC(=O)Nc2nccs2)CC1	7.11

System: Rattus norvegicus
Assay: Inhibition of Cacl2-Ach-induced atrial fibrillation Sprague-Dawley rat model assessed as increase in atrial effective refractory period at 1.25 mg/kg, ip
Conditions: Cardiac atrium

Compound	Activity
O=C(c1cccs1)N1CCN(CCOc2ccc(Cl)cc2)CC1	Active

System: not listed separately
Assay: Partition coefficient, log D of the compound at pH 7.4
Format: physicochemical
Conditions: octanol/water
Method in brief: as §5

Compound	logD
O=C(c1cccs1)N1CCN(CCOc2ccc(Cl)cc2Cl)CC1	3.73
O=C(c1cccs1)N1CCN(CCOc2ccc(Cl)cc2)CC1	1.94
N#Cc1ccc(OCCN2CCN(CC(=O)Nc3nccs3)CC2)cc1	1.72
O=C(CN1CCN(CCOc2ccc(OC(F)(F)F)cc2)CC1)Nc1nccs1	3.94
Cc1ccc(OCCN2CCN(C(=O)c3cccs3)CC2)cc1	3.24
Cc1ccccc1OCCN1CCN(CC(=O)Nc2nccs2)CC1	2.45

System: MDCK
Assay: (§6) Apparent permeability from basolateral to apical side in MDCK cells expressing MDR1
Format: ADME, cell-based, Canis lupus familiaris
Conditions: dog, mdck
Method in brief: as §2

Compound	Papp [×10⁻⁶ cm/s]
N#Cc1ccc(OCCN2CCN(CC(=O)Nc3nccs3)CC2)cc1	19.8
O=C(CN1CCN(CCOc2ccc(OC(F)(F)F)cc2)CC1)Nc1nccs1	19.6

System: MDR1
Assay: as §6
Format: ADME, cell-based, Canis lupus familiaris
Conditions: dog, MDCK-MDR1
Method in brief: as §2

Compound	Papp B→A [×10⁻⁶ cm/s]
O=C(c1cccs1)N1CCN(CCOc2ccc(Cl)cc2Cl)CC1	31.5
O=C(c1cccs1)N1CCN(CCOc2ccc(Cl)cc2)CC1	19.3
Cc1ccc(OCCN2CCN(C(=O)c3cccs3)CC2)cc1	32.8
Cc1ccccc1OCCN1CCN(CC(=O)Nc2nccs2)CC1	32.3

System: not listed separately
Assay: Toxicity in SPF mouse compound administered through iv
Format: organism-based
Conditions: in vivo
Method in brief: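 Acute toxicity by tail-vein iv injection in SPF mice: 70 animals in 7 groups, one given distilled water (30 mL/kg) and six given 84.6, 79.8, 75.3, 71, 67 or 63.2 mg/kg. Behaviour, mental state, excrement and death observed continuously over 0-0.5 h, every 0.5 h to 6 h, then daily for 15 days. LD50 derived by the Bliss-Finney method.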

Compound	LD50 [mg/kg]
O=C(c1cccs1)N1CCN(CCOc2ccc(Cl)cc2)CC1	73.7
